What is called logP is the decadic logarithm of the partition coefficient of the neutral form, usually between octanol and water. As usually defined, the half-life is how long it takes for the measured level to halve. The term AUC denotes the area under the concentration-time curve, a measure of exposure. A lower AUC goes with less exposure. As usually defined, the Cmax is the peak of the concentration-time curve. Usually Tmax stands for the time at which the peak concentration occurs.

27 molecules from ChEMBL document CHEMBL4699543, “Preparation and evaluation of soluble epoxide hydrolase inhibitors with improved physical properties and potencies for treating diabetic neuropathic pain” (Bioorg Med Chem, 2020) can be followed below.

The nature of data set [1]: Lipophilicity, logP of compound at 100 uM incubated for 90 mins by HPLC analysis. Format: physicochemical. The note with it: for logP: 100 µM.
Data set [2] is described as follows: Half life in mouse at 0.3 mg/kg, po. Format: ADME, organism-based. The note with it: in vivo. The procedure, abridged:
(§1)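 Mice (n=4) given oral gavage cassette of 4 compounds, each 0.3 mg/kg, dissolved in 20% PEG400 in oleic acid rich triglycerides; plasma PK parameters calculated by one-compartment model.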

Data set [3] can be described thus: AUC in mouse at 0.3 mg/kg, po. The arrangement: dose 0.3 mg/kg. Format: ADME, organism-based. The following applies: in vivo. The gist of the method:
as §1

Data set [4] in a line: Cmax in mouse at 0.3 mg/kg, po. Format: ADME, organism-based. The arrangement: route oral, dose 0.3 mg/kg. The note with it: in vivo. The procedure, abridged:
as §1

The nature of data set [5]: Tmax in mouse at 0.3 mg/kg, po. Format: ADME, organism-based. The following applies: in vivo. The gist of the method: as §1

Molecule `Cc1occc1C(=O)N1CCC(NC(=O)Nc2ccc(OC(F)(F)F)cc2)CC1` returned a log partition coefficient (logP) at […], 100 µM in data set [1] of 4.3.

For `CCOC(=O)N1CCC(NC(=O)Nc2ccc(C(F)(F)F)c(F)c2)CC1`, the log partition coefficient (logP) at […], 100 µM in data set [1] came out at 5.46. Consider `O=C(Nc1ccc(OC(F)(F)F)cc1)NC1CCN(C(=O)C2CCOCC2)CC1`, for which the logP at […], 100 µM in data set [1] is 3.26. In addition, the half-life in data set [2] is 6.3 h. The same molecule displayed an exposure (AUC) in data set [3] of 6.37 µM·h. Moreover, the Cmax in data set [4] is 381 nM. Besides, in data set [5], the Tmax was 4.2 h. The molecule `O=C(Nc1ccc(C(F)(F)F)cc1)NC1CCN(C(=O)C2CCCOC2)CC1` (stereo not given) registered a logP at […], 100 µM in data set [1] of 3.41. Still for that read-out and setting: the same measure for `CC[C@H](C)C(=O)N1CCC(NC(=O)Nc2ccc(C(F)(F)F)cc2)CC1`: 3.84. In the case of `O=C(Nc1ccc(C(F)(F)F)c(F)c1)NC1CCN(C(=O)C2CCOCC2)CC1`, the logP at […], 100 µM in data set [1] came out at 3.52. `O=C(Nc1ccc(C(F)(F)F)c(F)c1)NC1CCN(C(=O)C2CCCOC2)CC1` (stereo not given) yielded a logP at […], 100 µM in data set [1] of 3.84. Take `CC(C)C(=O)N1CCC(NC(=O)Nc2ccc(OC(F)(F)F)c(F)c2)CC1`: the half-life in data set [2] was 6.6 h. Also, in data set [3], the exposure (AUC) was 10.9 µM·h. Also, the peak concentration (Cmax) in data set [4] turned out to be 423 nM. For the same molecule, the Tmax in data set [5] was determined as 10 h. In data set [2], `CCC(=O)N1CCC(NC(=O)Nc2ccc(OC(F)(F)F)c(F)c2)CC1` had a half-life of 13 h. Also, in data set [3], the area under the curve (AUC) was 13 µM·h. In data set [4], the peak level (Cmax) was 479 nM. Besides, the time of peak concentration (Tmax) in data set [5] was found to be 6.7 h. `O=C(Nc1ccc(OC(F)(F)F)c(F)c1)NC1CCN(C(=O)C2(C(F)(F)F)CC2)CC1`: in data set [1], the logP at […], 100 µM came to 5.94.

In the case of `CC[C@H](C)C(=O)N1CCC(NC(=O)Nc2ccc(OC(F)(F)F)c(Cl)c2)CC1`, the log partition coefficient (logP) at […], 100 µM in data set [1] stood at 7.7. As to `O=C(Nc1ccc(OC(F)(F)F)c(F)c1)NC1CCN(C(=O)C2CCOCC2)CC1`, the logP at […], 100 µM in data set [1] was found to be 3.73. Moreover, the half-life in data set [2] is 4.3 h. Moreover, in data set [3], the AUC came to 5.56 µM·h. Moreover, the Cmax in data set [4] turned out to be 332 nM. The Tmax in data set [5] worked out at 6.5 h. `CC[C@H](C)C(=O)N1CCC(NC(=O)Nc2ccc(OC(F)(F)F)c(C(F)(F)F)c2)CC1` had a log partition coefficient (logP) in data set [1] of 9.02. In data set [1], `O=C(Nc1ccc(OC(F)(F)F)c(F)c1)NC1CCN(C(=O)C2CC2)CC1` gave a log partition coefficient (logP) at […], 100 µM of 4.19.

`O=C(Nc1ccc(OC(F)(F)F)c(F)c1)NC1CCN(C(=O)C2CCCOC2)CC1` (stereo not given): the half-life in data set [2] was 3.2 h. This molecule also gave an AUC in data set [3] of 0.785 µM·h. For the same molecule, the peak level in data set [4] (Cmax) was 112 nM. Also, the time of peak concentration (Tmax) in data set [5] came to 2.1 h.

`O=C(Nc1ccc(C(F)(F)F)c(F)c1)NC1CCN(C(=O)C2CC2)CC1` showed a logP at […], 100 µM in data set [1] of 3.94. Consider `O=C(Nc1ccc(OC(F)(F)F)c(F)c1)NC1CCN(C(=O)N2CCOCC2)CC1`, for which the logP at […], 100 µM in data set [1] was determined as 3.93. As for `O=C(Nc1ccc(C(F)(F)F)c(F)c1)NC1CCN(C(=O)C2(C(F)(F)F)CC2)CC1`, the log partition coefficient (logP) at […], 100 µM in data set [1] came out at 5.52.

In data set [2], `O=C(Nc1ccc(OC(F)(F)F)cc1)NC1CCN(C(=O)C2CCCOC2)CC1` (racemic) had a half-life of 3.1 h. For the same molecule, the exposure (AUC) in data set [3] came to 0.483 µM·h. The same molecule gave a peak concentration (Cmax) in data set [4] of 38 nM. For the same molecule, the Tmax in data set [5] was 6.5 h. With `CC[C@H](C)C(=O)N1CCC(NC(=O)Nc2ccc(OC(F)(F)F)c(OC(F)(F)F)c2)CC1`, the log partition coefficient (logP) in data set [1] is listed as 10.62.

On to `CC[C@H](C)C(=O)N1CCC(NC(=O)Nc2ccc(OC(F)(F)F)c(F)c2)CC1`, for which, in data set [2], the half-life was 3.3 h. In addition, in data set [3], the area under the curve (AUC) was 2.17 µM·h. The peak level in data set [4] (Cmax) was 166 nM. The Tmax in data set [5] was determined as 5.2 h. In data set [1], `CCOC(=O)N1CCC(NC(=O)Nc2ccc(OC(F)(F)F)c(F)c2)CC1` showed a logP at […], 100 µM of 5.94. `O=C(Nc1ccc(C(F)(F)F)cc1)NC1CCN(C(=O)C2=COCC2)CC1` displayed a lipophilicity (logP) at […], 100 µM in data set [1] of 3.37.

The molecule `CC[C@H](C)C(=O)N1CCC(NC(=O)Nc2ccc(C(F)(F)F)cn2)CC1` displayed a lipophilicity (logP) in data set [1] of 3.22. `CC[C@H](C)C(=O)N1CCC(NC(=O)Nc2ccc(OC(F)(F)F)c(Br)c2)CC1` had a log partition coefficient (logP) at […], 100 µM in data set [1] of 8.07. In data set [1], `O=C(Nc1ccc(C(F)(F)F)cc1)NC1CCN(C(=O)c2cc[nH]c2)CC1` yielded a logP at […], 100 µM of 3.26. Still for that read-out and setting: the same measure for `CCC(=O)N1CCC(NC(=O)Nc2ccc(C(F)(F)F)c(F)c2)CC1`: 3.76.
